Bioassay records as filed in PubChem.
Xi reactivation: activators of inactive X chromosome reactivation, primary screen, imaging, XiGFP fibroblasts, GFP high-content imaging, set 2; XiGFP mouse fibroblasts, % GFP-positive cells imaging, 3 d; cells co-treated with 5-aza-dC sensitizer; scaled so ellipticine positive control = 100%; activation, % at 7.58 µM; hit rate 0.055% among 360,000; AID 743238, 2013;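 active = mean normalized replicate activation at least 10% and every replicate at or above 10%; inconclusive = only one of the two criteria met; inactive = mean below 10% and not all replicates reach 10%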;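 also: 0% = median of on-plate neutral control wells and 100% = ellipticine 6 µM median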
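System: SV40-immortalized XiGFP fibroblast cells, line 68-5-11 / Incubation: 3-day compound exposure, then 15 min fixation at room temperature / Compound: single concentration per compound, delivered by pin transfer / Buffer or medium: DMEM plus 5-aza-dC sensitizer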
FGF22 binding: binders of human FGF22 protein, primary screen, FGF22 synaptogenesis inhibitor project, biophysical, thermal shift, single point; Fibroblast growth factor 22 (Homo sapiens), Q9HCT0; recombinant FGF22 thermal shift, SYPRO orange fluorescence; percent of sucrose octasulfate shift, DMSO zero; activity (Tm shift, normalised), % at 9.99 µM; hit rate 1.5% among 340,000;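 active = mean Tm shift, scaled 0 neutral to 100 positive control, at about 1.3% or above, every replicate too, limit read from the data; inconclusive = no clear call, values can overlap the other calls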
Target sequence (Q9HCT0 whole entry, looked up): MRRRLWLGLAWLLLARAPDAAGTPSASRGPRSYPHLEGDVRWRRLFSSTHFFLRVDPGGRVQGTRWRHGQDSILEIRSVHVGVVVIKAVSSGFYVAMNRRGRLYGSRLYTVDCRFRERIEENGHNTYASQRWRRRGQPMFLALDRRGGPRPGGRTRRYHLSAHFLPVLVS
ARNT-TACC3 inh: disruptors of ARNT/TACC3 protein interaction, primary screen, biochemical, AlphaScreen, single concentration; AlphaScreen His-ARNT PAS-B/GST-TACC3 binding, luminescence; TACC3 fragment carries E629A point mutation; inhibition, % at 9.99 µM; hit rate 0.66% among 390,000; AID 623870, 2012;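 active = mean inhibition of replicates at least 50% and at least half of replicates each reaching 50%; inconclusive = half or more replicates reach 50% but mean below 50%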;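 also: 0% = complete ARNT plus TACC3 wells and 100% = ARNT alone without TACC3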
DENV2 CPE rescue: inhibitors of DENV2 cytopathic effect, primary screen, cell-based, plate reader, single concentration. DENV2-infected cells, cytopathic effect rescue. CPE inhibition, % at 9.99 µM. hit rate 1.7% among 350,000. AID 651640, 2012; in the data active = CPE inhibition above about 20%, passing the limit was not always enough; inconclusive = no clear call, values can overlap the other calls; tested in BHK-21 cells;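 also: 0% = median of neutral control wells and 100% = median of positive control wells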
SIRT5 inh: SIRT5 desuccinylase inhibitors, primary screen, biochemical, fluorescence imaging, single point, set 5; Purified SirT5, succinyl-peptide AMC, trypsin-coupled fluorescence; hit rate 1.1% among 330,000; inhibition, % at 15 µM; in the data active = inhibition above about 15%; inconclusive = no clear call, values can overlap the other calls
Target sequence (Q9NXA8 whole entry, looked up): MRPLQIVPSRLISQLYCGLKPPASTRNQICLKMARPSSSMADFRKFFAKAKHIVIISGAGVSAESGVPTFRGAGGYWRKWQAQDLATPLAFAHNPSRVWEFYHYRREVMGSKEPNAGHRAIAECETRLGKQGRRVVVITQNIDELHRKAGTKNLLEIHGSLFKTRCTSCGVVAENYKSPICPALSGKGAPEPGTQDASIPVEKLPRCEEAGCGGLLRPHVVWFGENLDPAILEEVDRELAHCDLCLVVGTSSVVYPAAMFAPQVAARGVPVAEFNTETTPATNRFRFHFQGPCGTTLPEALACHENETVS
FN deposition inh: inhibitors of fibronectin matrix deposition, primary screen, AH1F cells, Alexa488-fibronectin fluorescence, plate reader; AH1F fibroblasts, overnight; hit rate 0.086% among 350,000; inhibition, % at 12.6 µM; AID 743247, 2014;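 active = mean inhibition across replicates of 30% or more, regardless of how many single replicates reach that level; inconclusive = mean under 30% yet at least half of replicates reach 30%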;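 also: positive control wells lacked labelled fibronectin entirely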
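Material – AH1F fibroblast monolayer, labelled fibronectin deposition · Reagent – labelled fibronectin 24 nM · Timing – 1 h adhesion, overnight exposure · Measured by – fluorescence at 485 nm excitation, 525 nm emission · Read-out – inhibition of fibronectin deposition signal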
* marks the source's active call; other numbers are inactive results; ? = inconclusive; . = no result given. An excerpt weighted towards active compounds, which were near 3.8% of everything screened.

SMILES	Xi reactivation	FGF22 binding	ARNT-TACC3 inh	DENV2 CPE rescue	SIRT5 inh	FN deposition inh
COc1ccccc1-c1cccc(-c2nc(C(=O)Nc3nccs3)cc3c2[C@@H](CCO)N(C(=O)CC2CC2)C3)c1	0	0	.	5	16*	15
CO[C@@H]1CN(C)C(=O)c2ccc(NC(=O)C3CC3)cc2OC[C@@H](C)N(Cc2ccncc2)C[C@H]1C	-1	0	-5	-4	-3	-4
O=C(Nc1cc(F)ccc1F)N1CC(=O)N2[C@@H](CO)[C@@H](c3ccc(-c4cccnc4)cc3)[C@@H]2C1	0	.	.	23*	-2	.
CN(C)S(=O)(=O)n1cc(/C=C(\NC(=O)c2ccccc2)C(=O)NCCCn2ccnc2)c2ccccc21	0	0	14	10	-3	-9
Oc1ccccc1/C=N/Nc1nccnc1Cl	.	.	67*	.	.	7
CCN1[C@@H]2c3cccc(=O)n3C[C@@H]2[C@@H](CO)[C@@H]1C(=O)N1CCc2ccccc2C1	0	0	3	-5	3	.
COC(=O)[C@H](CC(C)C)NC(=O)CC[C@H]1O[C@@H](n2cc(C)c(=O)[nH]c2=O)C[C@@H]1O	0	1	.	70*	1	-3
CNC(=O)c1nnsc1S(=O)(=O)c1ccc(Cl)cc1	0	43*	-4	15	-6	.
CC(C)NC(=O)c1cccc(Br)c1	.	1	-1	7	28*	.
Cc1ccc(C2CC(=O)C=C(NCc3ccccc3)C2)cc1 (configuration not stated)	0	0	-3	-1	-4	-2
O=C1/C(=C/c2cccc([N+](=O)[O-])c2)CCc2ccccc21	1	.	9	.	.	2
N#C[C@H]1[C@@H](c2ccccc2)[C@@H](CO)N1S(=O)(=O)Cc1ccccc1	0	1	-3	65*	0	9
CC1(Cc2ccc(Cl)cc2)C(=O)Nc2ccc(-c3cccnc3)cc21 (configuration not stated)	0	0	.	8	1	20
COc1cc(-c2nc3cccc(C)n3c2NCC2CCCO2)ccc1O (configuration not stated)	0	43*	-2	-2	-3	-4
CC(=O)Nc1ccc(N/C=C2/CCCC2=O)cc1	0	0	-1	-6	0	-3
C[C@H]1CN([C@@H](C)CO)C(=O)c2cccc(NC(=O)C3CC3)c2O[C@@H]1CN(C)Cc1ccncc1	0	1	-3	?	3	.
COc1ccc(NC(=O)Nc2ccc3c(c2)C(=O)N([C@@H](C)CO)C[C@H](C)[C@H](CN(C)C(=O)Nc2cccc4ccccc24)O3)cc1	-1	0	5	31*	2	-1
O=C(NCCNC(=O)c1ccc(-c2ccc(Cl)c(Cl)c2)o1)c1cnccn1	0	0	1	-2	-5	7
Cc1noc(C)c1S(=O)(=O)N(C)C[C@H]1Oc2c(NC(=O)c3ccc(-c4nccs4)cc3)cccc2C(=O)N([C@H](C)CO)C[C@H]1C	0	-1	4	0	4	1
C/C=C/c1ccc([C@H]2[C@@H](CO)N3CCCCN(S(=O)(=O)c4cccc(C)c4)C[C@@H]23)cc1	0	0	12	19	11	.
Cc1ccc(C2CC(=O)C=C(NCC(C)C)C2)cc1 (configuration not stated)	1	0	-6	-5	15*	0
C[C@@H]1CN([C@H](C)CO)C(=O)c2cc(-c3ccccc3)cnc2O[C@@H]1CN(C)C(=O)c1ccccn1	0	-1	-6	13	4	.
O=C(Cc1ccccn1)N1CC2(C1)[C@H](c1ccccc1)[C@H](CO)N2C(=O)c1ccncc1	0	0	.	17	1	0
COc1cc(OC)cc(C(=O)NNC(=O)CCC(=O)c2cc(C)sc2C)c1	0	-1	-1	73*	0	-12
CCCNC(=O)C[C@H]1CC[C@@H]2[C@H](COC[C@H](O)CN2C(=O)C2CCOCC2)O1	0	0	-6	5	10	0
SMILES	Xi reactivation	FGF22 binding	ARNT-TACC3 inh	DENV2 CPE rescue	SIRT5 inh	FN deposition inh
CC(C)(C)C(=O)NCCc1nc2ccccc2n1CC(=O)c1ccccc1	0	0	-3	-5	13	.
COc1ccc(-c2oc(=O)c3cc(OC)c(OC)cc3c2/C=C/c2cccc([N+](=O)[O-])c2)cc1	0	0	-14	34*	.	1
c1ccc(C2=Nn3c(nnc3-c3ccncc3)SC2)cc1	.	.	-1	.	.	3
CO[C@H]1CN(C)C(=O)c2ccc(NC(C)=O)cc2OC[C@@H](C)N(Cc2ccccc2F)C[C@@H]1C	0	0	-5	1	9	5
Fc1cccc(NC(=S)N2CCCC2)c1	0	0	.	2	15*	.
Cc1ccc(S(=O)(=O)N[C@H]2C=C[C@H](CC(=O)NCCN3CCCCC3)O[C@@H]2CO)cc1	-1	0	-1	2	-1	.
CC(C)(C)c1ccc(-c2nc3[nH]c(=O)cc(NC(=O)c4ccco4)n3n2)cc1	0	14*	-4	0	-7	-1
CN1C(=O)c2cc(NC(=O)C3CCOCC3)ccc2OC[C@@H]2O[C@H](CC(=O)NCC3CC3)CC[C@@H]21	0	0	-9	4	3	-6
Cc1c2cc(O)c(=O)cc-2oc2cc(O)c(O)cc12	.	0	.	.	29*	.
CC(C)NC(=O)Nc1ccc2c(c1)C(=O)N([C@H](C)CO)C[C@H](C)[C@@H](CN(C)C(=O)Nc1ccc(F)cc1)OCCCC[C@@H](C)O2	0	-1	-1	-3	0	-4
